Source: ChEMBL document CHEMBL3785069, “Tumour-specific cytotoxicity and structure-activity relationships of novel 1-[3-(2-methoxyethylthio)propionyl]-3,5-bis(benzylidene)-4-piperidones” (Bioorg Med Chem, 2016)
Active and inactive are the calls of the source. The calls are words filed in the database; no cut-off is given here.

Assays:
[1] = Cytotoxicity against human Molt4/C8 cells after 72 hrs by MTT assay; format: functional, cell-based; details: MOLT-4, 72 h
Summary of the method: (§1)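 Leukemic cells exposed to a concentration series of each compound in RPMI 1640 medium at 37 °C, 72 h for Molt4/C8 and CEM, 48 h for L1210.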

CCRF-CEM = assay: Cytotoxicity against human CEM cells after 72 hrs by MTT assay; format: functional, cell-based; summary of the method: as §1
L1210 = assay: Cytotoxicity against mouse L1210 cells after 48 hrs by MTT assay; format: functional, cell-based; details: L1210, 48 h; summary of the method: as §1
[2] = Cytotoxicity against human HSC2 cells after 48 hrs by MTT assay; format: functional; details: HSC-2, 48 h
Summary of the method: (§2)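 Oral carcinoma (HSC-2, HSC-3, HSC-4) and nonmalignant HGF and HPLF cells incubated with graded compound concentrations at 37 °C for 48 h in DMEM plus 10% heat-inactivated FBS. Viability read by MTT. CC50 from duplicate runs, differing by under 10% at each concentration.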

[3] = Cytotoxicity against human HSC3 cells after 48 hrs by MTT assay; format: functional; details: HSC-3, 48 h; summary of the method: as §2
[4] = Cytotoxicity against human HSC4 cells after 48 hrs by MTT assay; format: functional; details: HSC-4, 48 h; summary of the method: as §2
[5] = Cytotoxicity against human HGF cells after 48 hrs by MTT assay; format: cell-based; summary of the method: as §2
[6] = Cytotoxicity against human HPLF cells after 48 hrs by MTT assay; format: cell-based; summary of the method: as §2
HSC-2 [7] = assay: Selectivity index, ratio of average CC50 for human HGF and HPLF cells to CC50 for human HSC2 cells; details: pooled result: one value given for 2 cell lines, strains, targets or settings
HSC-3 [8] = assay: Selectivity index, ratio of average CC50 for human HGF and HPLF cells to CC50 for human HSC3 cells; details: pooled result: one value given for 2 cell lines, strains, targets or settings
HSC-4 [9] = assay: Selectivity index, ratio of average CC50 for human HGF and HPLF cells to CC50 for human HSC4 cells; details: pooled result: one value given for 2 cell lines, strains, targets or settings
HSC-2 [10] = assay: Induction of apoptosis in human HSC2 cells assessed as PARP1 cleavage at 0.4 uM after 24 hrs by SDS-PAGE method; format: functional, cell-based
Summary of the method: (§3)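 HSC-2 cells grown in 6-well plates for 24 h, then exposed to 0.1, 0.2, 0.3 and 0.4 µM for 24 h. Cells scraped into lysis buffer and run on 8% SDS-PAGE, then transferred to PVDF. Cleaved PARP (Asp214) detected with a human-specific antibody on X-ray film.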

HSC-2 [11] = assay: Induction of apoptosis in human HSC2 cells assessed as PARP1 cleavage after 24 hrs by SDS-PAGE method; format: functional, cell-based; summary of the method: as §3
HSC-2 [12] = assay: Potency index, ratio of CC50 for mephalan to CC50 for test compound against human HSC2 cells; format: functional
HSC-3 [13] = assay: Potency index, ratio of CC50 for mephalan to CC50 for test compound against human HSC3 cells; format: functional
HSC-4 [14] = assay: Potency index, ratio of CC50 for mephalan to CC50 for test compound against human HSC4 cells; format: functional
HSC-2 [15] = assay: Induction of apoptosis in human HSC2 cells assessed as cell death after 24 hrs by Annexin-V-FITC/PI-based flow cytometric analysis; format: functional
Summary of the method: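 HSC-2 cells treated in RPMI for 24 h at 37 °C at 0.5, 1.0 and 2.0 µM. Early and late apoptotic fractions measured by flow cytometry after Annexin-V-FITC/propidium iodide staining.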

Row | SMILES | IC50 [1] [nM] | IC50 (CCRF-CEM) [nM] | IC50 (L1210) [nM] | CC50 [2] [nM] | CC50 [3] [nM] | CC50 [4] [nM] | CC50 at 48 h [5] [nM] | CC50 at 48 h [6] [nM] | Selectivity Index (HSC-2 [7]) | Selectivity Index (HSC-3 [8]) | Selectivity Index (HSC-4 [9]) | Activity (HSC-2 [10]) | Activity (HSC-2 [11]) | Ratio (HSC-2 [12]) | Ratio (HSC-3 [13]) | Ratio (HSC-4 [14]) | Activity (HSC-2 [15])
1 | COCCOCCC(=O)N1C/C(=C\c2ccccc2)C(=O)/C(=C/c2ccccc2)C1 | 1840 | 1760 | 6240 | 1010 | 1320 | 1220 | 9240 | 8840 | 8.95 | 6.85 | 7.41 |  |  |  |  |  | 
2 | COCCS(=O)(=O)CCC(=O)N1C/C(=C\c2ccccc2)C(=O)/C(=C/c2ccccc2)C1 | 1660 | 1140 | 2670 | 1460 | 1190 | 1300 | 9590 | 8430 | 6.17 | 7.57 | 6.93 |  |  |  |  |  | 
3 | COCC[S+]([O-])CCC(=O)N1C/C(=C\c2ccccc2)C(=O)/C(=C/c2ccccc2)C1 (configuration not stated) | 1620 | 1290 | 4910 | 580 | 2100 | 1020 | 9090 | 9100 | 15.7 | 4.33 | 8.92 |  |  |  |  |  | 
4 | COCCSCCC(=O)N1C/C(=C\c2ccc(C)cc2)C(=O)/C(=C/c2ccc(C)cc2)C1 | 2660 | 1950 | 4900 | 1450 | 1700 | 1200 | 10300 | 9170 | 6.72 | 5.73 | 8.12 |  |  |  |  |  | 
5 | COCC[S+]([O-])CCC(=O)N1C/C(=C\c2ccc(F)cc2)C(=O)/C(=C/c2ccc(F)cc2)C1 (configuration not stated) | 1280 | 830 | 3330 | 690 | 1010 | 700 | 4830 | 4210 | 6.55 | 4.48 | 6.46 |  |  |  |  |  | 
6 | COCCSCCC(=O)N1C/C(=C\c2ccc(OC)cc2)C(=O)/C(=C/c2ccc(OC)cc2)C1 | 7080 | 6310 | 13200 | 1970 | 2270 | 1630 | 17200 | 15500 | 8.33 | 7.23 | 10.1 |  |  |  |  |  | 
7 | COCCSCCC(=O)N1C/C(=C\c2ccc(Cl)cc2)C(=O)/C(=C/c2ccc(Cl)cc2)C1 | 1730 | 1240 | 3440 | 1090 | 1030 | 810 | 5240 | 5970 | 5.15 | 5.45 | 6.93 |  |  |  |  |  | 
8 | COCCSCCC(=O)N1C/C(=C\c2ccccc2)C(=O)/C(=C/c2ccccc2)C1 | 1340 | 1230 | 3000 | 1300 | 1470 | 1220 | 9670 | 7580 | 6.64 | 5.87 | 7.07 |  |  |  |  |  | 
9 | COCCSCCC(=O)N1C/C(=C\c2ccc(F)cc2)C(=O)/C(=C/c2ccc(F)cc2)C1 | 1720 | 1600 | 5850 | 760 | 1190 | 560 | 5270 | 4990 | 6.75 | 4.31 | 9.16 |  |  |  |  |  | 
10 | COCCSCCC(=O)N1C/C(=C\c2ccc(OC)c(OC)c2)C(=O)/C(=C/c2ccc(OC)c(OC)c2)C1 | 1810 | 1840 | 1570 | 400 | 1220 | 860 | 9830 | 8070 | 22.4 | 7.34 | 10.4 | Active |  |  |  |  | 
11 | N[C@@H](Cc1ccc(N(CCCl)CCCl)cc1)C(=O)O [MELPHALAN] | 3480 | 1740 | 5940 | 16700 | 9900 | 11100 | 78000 | 77100 | 4.65 | 7.84 | 6.99 |  |  |  |  |  | 
12 | COCCS(=O)(=O)CCC(=O)N1C/C(=C\c2ccc(F)cc2)C(=O)/C(=C/c2ccc(F)cc2)C1 | 1120 | 610 | 2450 |  |  |  |  |  |  |  |  |  |  |  |  |  | 
13 | COCC[S+](C)CCC(=O)N1C/C(=C\c2ccccc2)C(=O)/C(=C/c2ccccc2)C1.F[B-](F)(F)F (configuration not stated) | 1340 | 1400 | 3450 | 1560 | 1430 | 1360 | 10100 | 6250 | 5.24 | 5.72 | 6.02 |  |  |  |  |  | 
14 | COCCSCCC(=O)N1C/C(=C\c2ccc([N+](=O)[O-])cc2)C(=O)/C(=C/c2ccc([N+](=O)[O-])cc2)C1 | 1370 | 1290 | 2130 | 400 | 390 | 300 | 3520 | 2590 | 7.65 | 7.85 | 10.2 |  | Dose-dependent effect | 35 | 35 | 35 | Dose-dependent effect
